In ChEMBL document CHEMBL1143800, “Design and synthesis of new pyranoxanthenones bearing a nitro group or an aminosubstituted side chain on the pyran ring. Evaluation of their growth inhibitory activity in breast cancer cells” (Eur J Med Chem, 2007) one finds Activity and IC50 data, which are given here for 15 compounds.

For assay [1], the system named is MDA-MB-231. The assay can be described thus: Antiproliferative activity against human MDA-MB-231 cells at 10 uM after 72 hrs. It is filed as functional. In short, it runs like this:
(§1)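 MDA-MB-231 cells grown in serum-containing EMEM (10% FBS) were plated at 1 × 10⁴ cells/well. 24 h later they were exposed to a single compound level in fresh serum medium, using DMSO/ethanol stocks diluted into the medium. At 72 h, WST-1 was added for 3 h and formazan read at 450 nm (ref 650). Values are % growth inhibition versus controls, averaged ± SD over three experiments, each in triplicate.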

Assay [2] concerns MDA-MB-231. In words: Antiproliferative activity against human MDA-MB-231 cells at 30 uM after 72 hrs. It is filed as functional. In short, it runs like this:
as §1

The subject of assay [3] is MDA-MB-231. The assay can be described thus: Antiproliferative activity against human MDA-MB-231 cells at 100 uM after 72 hrs. The format is functional. A digest of the protocol:
as §1

The subject of assay [4] is MDA-MB-231. The assay can be described thus: Antiproliferative activity against human MDA-MB-231 cells after 72 hrs. The format is functional, cell-based. The conditions noted are these: MDA-MB-231, 72 h. In short, it runs like this:
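MDA-MB-231 (ER-negative) monolayers in EMEM with 10% FBS, L-glutamine, pyruvate, NEAA, insulin at 37 °C, 5% CO2. Seeded 1 × 10⁴ cells/well with serum and dosed 24 h later with compound at 1–100 (DMSO and/or ethanol stocks diluted into medium). After 72 h, 3 h WST-1 read at 450 nm (ref 650). IC50 = concentration halving OD versus untreated controls. Mean ± SD, three independent experiments.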

For assay [5], the system named is MDA-MB-231. In words: Antiproliferative activity against human MDA-MB-231 cells at 1 uM after 72 hrs. The format is functional. A digest of the protocol: as §1
The subject of assay [6] is MDA-MB-231. The assay can be described thus: Antiproliferative activity against human MDA-MB-231 cells at 3 uM after 72 hrs. It is filed as functional. A digest of the protocol: as §1

On to `COc1cc2c(c3oc4ccccc4c(=O)c13)CC(NC(=O)CN(C)C)C(C)(C)O2` (configuration not stated), for which the Activity turned out to be 15% in assay [1]; 15% in assay [2]; 74% in assay [3]; 12% in assay [5]; 12% in assay [6]. The compound further registered an IC50 in assay [4] of 51 µM.
For `CCN(CC)CCNc1cc2c(c3oc4ccccc4c(=O)c13)CC(NCCN(CC)CC)C(C)(C)O2` (configuration not stated), in assay [3], the Activity came out at 75%. In assay [4], this compound displayed an IC50 of 73 µM.
As to `CN(C)CCNc1cc2c(c3oc4ccccc4c(=O)c13)CC(N)C(C)(C)O2` (configuration not stated), the Activity in assay [1], in assay [5] and in assay [6] was 20% throughout. For the same compound, the IC50 in assay [4] is 38 µM.
As to `CCN(CC)CCNc1cc2c(c3oc4ccccc4c(=O)c13)CC([N+](=O)[O-])C(C)(C)O2` (configuration not stated), the Activity in assay [2] and in assay [3] was 20% each time. This compound also came in with a half-inhibitory concentration (IC50) in assay [4] greater than 100 µM.
Turning to `CN(C)CCNc1cc2c(c3oc4ccccc4c(=O)c13)CC(NC(=O)CN(C)C)C(C)(C)O2` (configuration not stated), the Activity in assay [1], in assay [5] and in assay [6] was 20% each time. Also, the 50% inhibitory concentration (IC50) in assay [4] is 50 µM.
Turning to `CN(C)CCNc1cc2c(c3oc4ccccc4c(=O)c13)C=C([N+](=O)[O-])C(C)(C)O2`, the IC50 in assay [4] was determined as 21 µM.
On to `CCN(CC)CCNC1Cc2c(cc(OC)c3c(=O)c4ccccc4oc23)OC1(C)C` (configuration not stated), for which the Activity in assay [1] turned out to be 15%; in assay [2] it was 15%; in assay [3] it was 74%; in assay [5], 12%; in assay [6], 12%. For the same compound, the IC50 in assay [4] came out at 44 µM.
Consider `COc1cc2c(c3oc4ccccc4c(=O)c13)CC(N)C(C)(C)O2` (configuration not stated), for which the Activity in assay [1] was 15%; in assay [2], 15%; in assay [3], 74%; in assay [5], 12%; in assay [6], 12%. In addition, the 50% inhibitory concentration (IC50) in assay [4] is 53 µM.
For the compound `CCN(CC)CCNc1cc2c(c3oc4ccccc4c(=O)c13)CC(N)C(C)(C)O2` (configuration not stated), the Activity in assay [3] is on record as 75%. The compound also showed a concentration for half-maximal inhibition (IC50) in assay [4] of 62 µM.
In the same order, the values of `CCN(CC)CCNc1cc2c(c3oc4ccccc4c(=O)c13)CC(NC(=O)CN(CC)CC)C(C)(C)O2` (configuration not stated) are 75% and 68 µM.
For `CN(C)CCNc1cc2c(c3oc4ccccc4c(=O)c13)CC([N+](=O)[O-])C(C)(C)O2` (configuration not stated), the Activity in assay [1], in assay [5] and in assay [6] was 20% throughout. In addition, in assay [4], the half-maximal inhibitory concentration (IC50) is greater than 100 µM.
Take `COc1cc2c(c3oc4ccccc4c(=O)c13)CC(NCCN(C)C)C(C)(C)O2` (configuration not stated): the Activity in assay [1] is given as 15%; in assay [2], 15%; in assay [3], 74%; in assay [5], 12%; in assay [6], 12%. The compound also had a half-inhibitory concentration (IC50) in assay [4] of 57 µM.
Consider `CCN(CC)CC(=O)NC1Cc2c(cc(OC)c3c(=O)c4ccccc4oc23)OC1(C)C` (configuration not stated), for which the Activity in assay [1] amounted to 15%; in assay [2] it was 15%; in assay [3], 74%; in assay [5], 12%; in assay [6], 12%. In assay [4], this compound yielded an IC50 of 52 µM.
The compound `CCN(CC)CCNc1cc2c(c3oc4ccccc4c(=O)c13)C=C([N+](=O)[O-])C(C)(C)O2` had an IC50 in assay [4] greater than 100 µM.
With `CN(C)CCNc1cc2c(c3oc4ccccc4c(=O)c13)CC(NCCN(C)C)C(C)(C)O2` (configuration not stated), the Activity in assay [1], in assay [5] and in assay [6] was 20% each time. Moreover, the IC50 in assay [4] came to 46 µM.
